Gli-Sufu block – antagonists of Gli-Sufu signaling | inhibition, % at 5 µM | actives 0.74% (n = 340,000) | Sufu-KO-LIGHT fibroblasts, Gli luciferase reporter luminescence;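 active = inhibition above about 55%, limit read from the data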
Jurkat NFkB inh – lowers PMA/ionomycin-induced NF-kB signal in Jurkat cells; AID 435003; actives 0.53% (n = 330,000); PMA/ionomycin-induced NF-kB luciferase reporter, luminescence; inhibition, % at 4 µM; in the data active = inhibition above about 50%
697 NFkB inh – lowers PMA/ionomycin-induced NF-kB signal in 697 B cells; actives 0.33% (n = 330,000); inhibition, % at 4 µM; 697 B-cell NF-kB luciferase reporter, 16 h; in the data active = inhibition above about 35%
UPR XBP1 act – adaptive UPR (XBP1) activation; CHO-XBP1 luciferase reporter, IRE1-XBP1 UPR activation, luminescence; percent of tunicamycin response, DMSO as zero; activation, % at 20 µM; actives 0.33% (n = 330,000);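 active = versus positive control, 20 µM dose yields 30% or more activation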
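Material: IRE1-XBP1 luciferase reporter CHO line / Quantity: one thousand reporter cells per well / Buffer or medium: F12 with 10% serum / Compound: 20 µM single concentration, DMSO 1% / Times: 6 h treatment, 37 °C / Detection: Steady-Glo luciferase glow luminescence, 10 min after reagent addition / Benchmarks: tunicamycin high, DMSO low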
CHOP UPR activ – activators of apoptotic arm of unfolded protein response (CHOP); CHO-CHOP luciferase reporter, UPR activation, luminescence; percent of tunicamycin response over DMSO baseline; activation, % at 10 µM; actives 0.34% (n = 330,000); AID 449763;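 active = at 10 µM dose, activation of 40% or more, normalized to positive control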
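Evaluation: % reporter activation, DMSO baseline versus tunicamycin full activation; System: CHO-CHOP luciferase reporter cell line; Input: 500 cells/well; Incubation: 6 h compound treatment, 37 °C; Measured by: Steady-Glo luciferase luminescence; Dosing: one dose, 10 µM in 0.5% DMSO; Buffer or medium: F12 medium, 10% FBS; Benchmarks: positive tunicamycin 10 µg/mL, negative DMSO alone.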
CHOP inhibitor – inhibitors of CHOP induction in ER stress response | CHO-K1 CHOP-promoter luciferase, tunicamycin-induced, 15-18 h | inhibition, % at 10 µM | actives 3.8% (n = 220,000) | AID 2732;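 active = compounds that reduced the stress-induced luciferase reporter signal by more than about 70% of percent inhibition, limit read from the data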
Gli antag conf – Gli-SUFU antagonism confirmation, single concentration. shares compounds with Gli-Sufu block. Sufu-KO-LIGHT cells, Gli luciferase reporter, luminescence. inhibition, % at 5 µM. actives 40% (n = 2,500). AID 602428;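 active = mean inhibition at 5 µM reaching about 45%, limit read from the data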
SufuKO cytotox – counter-screen for Gli-SUFU antagonists: cytotoxicity. shares compounds with Gli-Sufu block. Sufu-KO-LIGHT cells cytotoxicity, ATP luminescence. cytotoxicity, % at 5 µM. actives 32% (n = 2,500). AID 651994;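 active = mean cytotoxicity at 5 µM above about 25%, limit read from the data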;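 also: cells exposed to compound overnight for roughly 16 to 18 hours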
Wnt3a cs – counter-screen for Gli-SUFU antagonists: Wnt3a reporter inhibition; actives 20% (n = 2,500); shares compounds with Gli-Sufu block; Wnt-LIGHT cells, Wnt3a-driven luciferase reporter, luminescence; AID 651995; inhibition, % at 6.25 µM;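 active = mean inhibition above about 25%, limit read from the data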
Each line names hits and unclear results; the compound was inactive in the other large screens (follow-up assays come after a bar, where shown). This is a sample that favours compounds with a hit; in the whole collection about 3.9% have one here.

c1ccc(SCCCCN2CCOCC2)cc1	none (no result: CHOP inhibitor) | Gli antag conf inactive | SufuKO cytotox 27 | Wnt3a cs inactive
CCn1cc(CN(C)S(=O)(=O)c2ccc3ccccc3c2)c(C)n1	none | Gli antag conf 50 | SufuKO cytotox inactive | Wnt3a cs 28
O=C(CCS(=O)(=O)c1ccccc1)Nc1ccccc1N1CCOCC1	Gli-Sufu block 66 | Gli antag conf inactive | SufuKO cytotox inactive | Wnt3a cs inactive
Cc1ccc(C)c(-c2csc(NC(=O)C3=COCCO3)n2)c1	Gli-Sufu block 63 (no result: CHOP inhibitor) | Gli antag conf 63 | SufuKO cytotox inactive | Wnt3a cs inactive
CCCCNS(=O)(=O)c1ccc(S(=O)(=O)NCc2ccncc2)cc1	Gli-Sufu block 57 | Gli antag conf 59 | SufuKO cytotox 37 | Wnt3a cs inactive
CS(=O)(=O)N(CC(=O)N1CCOCC1)c1ccc(Cl)cc1	Gli-Sufu block 56 (no result: CHOP inhibitor) | Gli antag conf inactive | SufuKO cytotox inactive | Wnt3a cs inactive
Cc1cccc(NC(=O)c2onc3c2CCCC3)c1C	none
Cc1cnccc1CN(C)Cc1nc(Cc2ccccc2Cl)no1	Gli-Sufu block 55 | Gli antag conf inactive | SufuKO cytotox inactive | Wnt3a cs inactive
COC(=O)c1cc(=O)n(CCc2ccccc2F)c(=Nc2ccc(F)c(Cl)c2)s1	none
CC[C@H](C)[C@@H](CN[C@H](CCCCNC)CNC)NCC1CCCC1	none (no result: CHOP inhibitor)
CCOc1ccccc1N1CCN(C(=O)CNC(=O)c2ccc(OC)c(OC)c2)CC1	Gli-Sufu block 71 (no result: CHOP inhibitor) | Gli antag conf inactive | SufuKO cytotox inactive | Wnt3a cs inactive
CCCOc1ccccc1N/C(N)=N/c1nc(C)cc(C)n1	none
CN(C(=O)COc1ccccc1C(=O)NCCOc1ccccc1)c1ccccc1	Gli-Sufu block 69, CHOP inhibitor 79 | Gli antag conf 66 | SufuKO cytotox 43 | Wnt3a cs inactive
COc1cc(C=O)c(-c2c(C=O)cc(OC)c3c2OCO3)c2c1OCO2	Gli-Sufu block 63 (no result: CHOP inhibitor) | Gli antag conf inactive | SufuKO cytotox inactive | Wnt3a cs inactive
COc1ccc(NC(=O)c2ccco2)c(NC(=O)c2ccc([N+](=O)[O-])cc2)c1	none (no result: CHOP inhibitor)
Cc1ccc(S(=O)(=O)NC2CC(C)(C)N(O)C(C)(C)C2)cc1	none (no result: CHOP inhibitor)
C#CCOCCOCCOCCNc1nc(N2CCN(C(=O)CCCCCCCCCCNC(=O)Cn3cc(CCCCCN)nn3)CC2)nc(N2CCN(C(=O)CCCCCCCCCCNC(=O)Cn3cc(C[C@@H](C)O)nn3)CC2)n1	none (no result: CHOP inhibitor)
CC(=O)c1ccc(-n2nnnc2SCC(=O)NC2CCCCC2)cc1	none (no result: CHOP inhibitor)
COc1cc(C(=O)NC2CCN(C)CC2)ccc1Nc1ncc2c(n1)N(C1CCCCC1)CCC(=O)N2C	Gli-Sufu block 82 (no result: Jurkat NFkB inh, 697 NFkB inh, UPR XBP1 act, CHOP UPR activ, CHOP inhibitor) | Gli antag conf 79 | SufuKO cytotox inactive | Wnt3a cs inactive
Clc1ccc(-c2c[n+](Cc3ccc(Cl)cc3Cl)c3n2CCCCC3)cc1	Gli-Sufu block 66 | Gli antag conf 75 | SufuKO cytotox 30 | Wnt3a cs inactive
O=S(=O)(NCc1ccncc1)c1ccc(S(=O)(=O)NCC2CCCO2)cc1 (stereo not drawn)	none | Gli antag conf inactive | SufuKO cytotox inactive | Wnt3a cs 26
COc1ccc(CCNC(=O)c2cc(-c3ccncc3)nc3c(Cl)cccc23)cc1OC	none
Cc1c(OCC(=O)C(C)(C)C)ccc2c3c(c(=O)oc12)CCCC3	Gli-Sufu block 62 (no result: CHOP inhibitor) | Gli antag conf inactive | SufuKO cytotox inactive | Wnt3a cs inactive
COc1ccc(CC(=O)N2CCCc3ccccc32)cc1OC	Gli-Sufu block 91 | Gli antag conf inactive | SufuKO cytotox inactive | Wnt3a cs inactive
COc1ccc(-c2cc(C(=O)Nc3ccc(Cl)cc3Cl)c3ccccc3n2)cc1OC	none
CCc1cc(=O)oc2cc(C)cc(OCC(=O)N[C@@H](CSCc3ccccc3)C(=O)O)c12	Gli-Sufu block 57 (no result: CHOP inhibitor) | Gli antag conf inactive | SufuKO cytotox inactive | Wnt3a cs inactive
Cc1c(CNCCc2ccc(Cl)cc2)c(C(=O)O)c(C)n1-c1ccccc1	none (no result: CHOP inhibitor)
O=[N+]([O-])c1ccc(-c2ccc(S(=O)(=O)NCCN3CCCC3)cc2)cc1	none | Gli antag conf inactive | SufuKO cytotox inactive | Wnt3a cs inactive
CCCC(C)C(=O)Nc1ccccc1C(=O)OCC (stereo not drawn)	Gli-Sufu block 100 | Gli antag conf inactive | SufuKO cytotox inactive | Wnt3a cs inactive
CCNC(=S)Nc1cc(OC)c(NC(=O)c2ccco2)cc1OC	none
CCNc1nc(SCC(=O)Nc2ccccc2)nc(N2CCOCC2)n1	none (no result: CHOP inhibitor)
COc1ccc(C(=O)Nc2ccccc2C(=O)Nc2ccccc2C(=O)O)cc1	none (no result: CHOP inhibitor)
CCC(C)[C@H]1CN=C(N)N1CC1CCCCC1 (stereo partly drawn)	Gli-Sufu block 65 (no result: CHOP inhibitor) | Gli antag conf 68 | SufuKO cytotox 26 | Wnt3a cs 29
CC(C)Cc1nnc(NC(=O)c2cc(S(=O)(=O)N(C)C)ccc2N2CCCC2)s1	none (no result: CHOP inhibitor)
COC(=O)[C@@]1(Cc2ccc(OC)cc2)[C@@H]2C(=CC(=O)[C@H]2CC(=O)C(=O)N(C)C)CN1C(=O)c1ccccc1	none
Cc1ccc(C)c(NC(=O)C2CCN(S(=O)(=O)c3ccc4c(c3)NC(=O)CO4)CC2)c1	Gli-Sufu block 60 (no result: CHOP inhibitor) | Gli antag conf inactive | SufuKO cytotox inactive | Wnt3a cs inactive
Cc1ccc(N2C(=O)CC(N3CCN(C4CCc5ccccc5C4)CC3)C2=O)cc1 (stereo not drawn)	Gli-Sufu block 72 | Gli antag conf inactive | SufuKO cytotox inactive | Wnt3a cs inactive
Clc1ccc(C[n+]2cc(-c3ccccc3)n3c2CCCCC3)c(Cl)c1	Gli-Sufu block 86 | Gli antag conf 87 | SufuKO cytotox 44 | Wnt3a cs inactive
O=P(O)(Cc1ccccc1)Cc1ccccc1	none (no result: CHOP inhibitor)
CCCOc1ccccc1N/C(=N/c1nc(C)cc(C)n1)NC(=O)COc1ccc(OC)cc1	Gli-Sufu block 67 | Gli antag conf 48 | SufuKO cytotox inactive | Wnt3a cs inactive
Cc1ccccc1N1CCN(C2CCCN(C(=O)c3snnc3C)C2)CC1 (stereo not drawn)	none (no result: CHOP inhibitor)
COc1ccc(/C=N/NC(=O)NC23CC4CC(CC(C4)C2)C3)c(OC)c1	none (no result: CHOP inhibitor)
